Data published in PMC4471785 (Cancer Science, 2015).
Each block holds one compound with its values, some of them ahead of it.

Legend:
LAT1 = LAT1 (Homo sapiens, UniProt Q01650); test: Inhibition of DOX or Asp-DOX uptake into S2-LAT1 cells by amino acids; assay type: cell-based; conditions: 100 μmol/L amino acid, 2 min; for Inhibition of the uptake of Asp-DOX by amino acids: 20 μmol/L Asp-DOX; for Inhibition of the uptake of DOX by amino acids: 20 μmol/L DOX
Method in brief: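 S2-LAT1 cells incubated 2 min with 20 μmol/L test compound, with or without 100 μmol/L Leu, Met, Phe, Asp, Glu or Gly. Uptake stopped by three cold DPBS washes. Internalised drug extracted with methanol and quantified by HPLC.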

HepG2 (LAT1-positive) = test: Cellular uptake in vitro, HepG2; assay type: cell-based, human; conditions: 2 h
Method in brief: (§1)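 HepG2 or H1299 cells seeded at 1.5 × 10^5/well and grown 48 h. Then exposed to test compound at 0, 10, 20 or 50 μg/mL in serum-free medium for 2 h at 37°C, 5% CO2. Rinsed three times with cold DPBS and imaged by fluorescence (excitation 475 nm, 580 nm). Cells then extracted with methanol and sonicated 10 min; supernatant quantified by HPLC/MS.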

HepG2 tumors = test: Biodistribution in HepG2 tumor-bearing mice; assay type: in vivo; conditions: HepG2 models; DOX-treated versus Asp-DOX-treated mice; 5 mg/kg i.v.; 1 h
Method in brief: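 Male nude mice ([…], 4 weeks, 18–22 g) implanted s.c. above the right femoral joint with 1.0 × 107 HepG2, HCT116 or H1299 cells in 0.1 mL PBS, 3–5 per line. On day 20, with tumours about 100 mm3, 5 mg/kg given i.v. Killed 1 h later; tissues frozen in liquid nitrogen. Homogenates extracted twice with methanol (1-naphthol internal standard) for HPLC/MS; reported as % injected dose/g tissue.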

H1299 tumors [1] = test: Therapy study, H1299 tumor model; assay type: in vivo, mice; conditions: 5 mg/kg i.v. twice a week
Method in brief: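 Nude mice bearing s.c. HepG2 or H1299 xenografts, set up as in the biodistribution model, split into three groups once tumours reached 100 mm3. Groups given saline, doxorubicin or test compound at 5 mg/kg i.v. twice a week. Tumours measured twice weekly; volume = length × width²/2; volumes compared after 21 days of treatment.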

[2] = tested on: MDR1-overexpressing MDCK cells; test: Bidirectional transport assay; assay type: in vitro ADME; conditions: 50 μg/mL
Method in brief: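 MDCK-MDR1 cells grown in high-glucose DMEM with 10% FBS. Seeded at 2 × 10^5 cells per 1.12 cm2 on polycarbonate Transwell inserts (0.4-μm pores) and used after about 7 days. TEER checked first. After 20 min equilibration in HBSS with 25 mM HEPES, 50 μg/mL test compound was added to the apical or basolateral donor side at 37°C with 60 rpm shaking. Receiver sampled at 60 min for HPLC-fluorescence. PDR = Papp(B–A)/Papp(A–B); n = 3.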

[3] = Pharmacokinetics in healthy mice; assay type: in vivo
Method in brief: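 Healthy mice dosed 5 mg/kg via tail vein. Retrobulbar blood taken at 0, 2, 5, 10, 15, 30 min, 1, 2 and 4 h, mixed with 0.5 mM EDTA-PBS and spun at 1750 g for 15 min. Supernatant extracted with methanol, dried under nitrogen, reconstituted in mobile phase and analysed by HPLC. AUC0−t by non-compartmental i.v. bolus model.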

[4] = tested on: H1299 (human non-small cell lung carcinoma cell line); test: MTT cytotoxicity, H1299; assay type: cell-based; conditions: 48 h
Method in brief: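 Cells maintained in DMEM or RPMI-1640 with 10% FBS, penicillin and streptomycin at 37°C, 5% CO2. Seeded at 2000–4000 cells/well and grown 48 h, then exposed to test compound at 10, 20 or 50 μg/mL for 48 h. MTT (5 mg/mL stock, 20 μL per 100 μL) added for 2 h; absorbance read at 492 nm. Six repeats; inhibition rate computed from mean values.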

H1299 tumors [5] = test: Biodistribution in H1299 tumor-bearing mice; assay type: in vivo; conditions: H1299 models; DOX versus Asp-DOX; 5 mg/kg i.v.; 1 h
H1299 (LAT1-negative) = test: Cellular uptake in vitro, H1299; assay type: cell-based, human; conditions: 2 h
Method in brief: as §1

Sequence of LAT1 (Q01650 whole entry): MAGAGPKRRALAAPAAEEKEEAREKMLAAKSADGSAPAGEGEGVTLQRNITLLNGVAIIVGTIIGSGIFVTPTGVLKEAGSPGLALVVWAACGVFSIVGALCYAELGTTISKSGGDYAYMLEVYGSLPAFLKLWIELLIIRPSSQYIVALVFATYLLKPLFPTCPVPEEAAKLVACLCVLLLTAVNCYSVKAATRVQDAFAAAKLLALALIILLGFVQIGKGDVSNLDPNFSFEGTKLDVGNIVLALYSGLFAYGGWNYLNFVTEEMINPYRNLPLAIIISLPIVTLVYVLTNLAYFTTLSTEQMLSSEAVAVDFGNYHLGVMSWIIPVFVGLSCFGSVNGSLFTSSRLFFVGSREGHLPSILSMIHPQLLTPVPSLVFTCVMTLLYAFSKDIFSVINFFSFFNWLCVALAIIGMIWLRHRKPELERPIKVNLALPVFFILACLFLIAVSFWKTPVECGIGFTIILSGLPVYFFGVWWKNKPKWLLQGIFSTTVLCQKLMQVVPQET
Sequence of LAT1 (P08195 102-630 partner): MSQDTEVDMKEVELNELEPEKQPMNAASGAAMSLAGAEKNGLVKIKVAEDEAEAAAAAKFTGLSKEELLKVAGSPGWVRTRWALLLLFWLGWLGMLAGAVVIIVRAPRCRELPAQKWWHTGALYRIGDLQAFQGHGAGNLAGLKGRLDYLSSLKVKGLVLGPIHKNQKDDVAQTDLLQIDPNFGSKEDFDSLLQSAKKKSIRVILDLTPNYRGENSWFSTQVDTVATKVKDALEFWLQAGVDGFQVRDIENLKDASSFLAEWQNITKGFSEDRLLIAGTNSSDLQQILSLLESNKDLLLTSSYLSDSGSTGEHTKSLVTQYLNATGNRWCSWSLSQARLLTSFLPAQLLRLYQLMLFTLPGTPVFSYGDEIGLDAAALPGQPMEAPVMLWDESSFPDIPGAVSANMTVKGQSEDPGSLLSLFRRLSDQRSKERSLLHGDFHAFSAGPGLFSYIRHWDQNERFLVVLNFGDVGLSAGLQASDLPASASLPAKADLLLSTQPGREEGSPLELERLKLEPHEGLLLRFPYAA

SMILES: N[C@@H](CCC(=O)O)C(=O)O [Glu]
Inhibition of the uptake of Asp-DOX by amino acids (LAT1): no inhibition | Inhibition of the uptake of DOX by amino acids (LAT1): neither 100 μmol/L Leu, Met, or Phe, nor 100 μmol/L Ala, Glu, or Gly inhibited

SMILES: C[C@H](N)C(=O)O [Ala]
Inhibition of the uptake of Asp-DOX by amino acids (LAT1): no inhibition | Inhibition of the uptake of DOX by amino acids (LAT1): neither 100 μmol/L Leu, Met, or Phe, nor 100 μmol/L Ala, Glu, or Gly inhibited

SMILES: COc1cccc2c1C(=O)c1c(O)c3c(c(O)c1C2=O)C[C@@](O)(C(=O)CO)C[C@@H]3O[C@H]1C[C@H](N)[C@H](O)[C@H](C)O1 [DOX, doxorubicin]
Uptake (HepG2 (LAT1-positive); dose 10 μg/mL): 0.21 ± 0.030 µg/mL | Uptake (HepG2 (LAT1-positive); dose 20 μg/mL): 0.44 ± 0.032 µg/mL | Uptake (HepG2 (LAT1-positive); dose 50 μg/mL): 0.70 ± 0.079 µg/mL | Drug levels in heart, liver, and lung (HepG2 tumors): significantly higher | Antitumor effect (H1299 tumors [1]): stronger than that of Asp-DOX and saline | PDR (efflux rate, Papp(B–A):Papp(A–B)) [2]: 13.01 ± 1.425 | Papp A–B ([2]; apical to basolateral, 60 min): 0.53 ± 0.093 10^−6 cm/s | Papp B–A ([2]; basolateral to apical, 60 min): 6.63 ± 0.328 10^−6 cm/s | t1/2 ([3]; 5 mg/kg i.v. (tail vein), blood): 15.12 min | AUC0−t ([3]; 5 mg/kg i.v., 0-4 h): 158.894 µg·min/mL | IC50 [4]: 36.51 μg/ml μg/mL | Drug levels in tissues (H1299 tumors [5]): higher than that of Asp-DOX in all tissues | Uptake (H1299 (LAT1-negative); dose 10 μg/mL): 0.20 ± 0.059 µg/mL | Uptake (H1299 (LAT1-negative); dose 20 μg/mL): 0.33 ± 0.019 µg/mL | Uptake (H1299 (LAT1-negative); dose 50 μg/mL): 0.69 ± 0.055 µg/mL

SMILES: NCC(=O)O [Gly]
Inhibition of the uptake of Asp-DOX by amino acids (LAT1): no inhibition | Inhibition of the uptake of DOX by amino acids (LAT1): neither 100 μmol/L Leu, Met, or Phe, nor 100 μmol/L Ala, Glu, or Gly inhibited

Further lines, with some results ahead:

Inhibition of the uptake of Asp-DOX by amino acids (LAT1): strongly inhibited
SMILES: CC(C)C[C@H](N)C(=O)O [Leu, leucine]
Inhibition of the uptake of DOX by amino acids (LAT1): neither 100 μmol/L Leu, Met, or Phe, nor 100 μmol/L Ala, Glu, or Gly inhibited

Inhibition of the uptake of Asp-DOX by amino acids (LAT1): strongly inhibited
SMILES: CSCC[C@H](N)C(=O)O [Met, methionine]
Inhibition of the uptake of DOX by amino acids (LAT1): neither 100 μmol/L Leu, Met, or Phe, nor 100 μmol/L Ala, Glu, or Gly inhibited

Inhibition of the uptake of Asp-DOX by amino acids (LAT1): strongly inhibited
SMILES: N[C@@H](Cc1ccccc1)C(=O)O [Phe, phenylalanine]
Inhibition of the uptake of DOX by amino acids (LAT1): neither 100 μmol/L Leu, Met, or Phe, nor 100 μmol/L Ala, Glu, or Gly inhibited
